Data set [1] deals with G-protein coupled receptor 68 (Homo sapiens) (UniProt Q15743). The data set is described as follows: Positive allosteric modulation of human GPR68 expressed in HEK293T cells co-expressing Gs assessed as stimulation of proton-mediated cAMP production by measuring efficacy cooperativity in HBSS buffer containing pH 6.8 to 8.2 HEPES/pH 8.3 to 8.6 TAPS measured after 20 to 30 mins in presence of PDE inhibitor Ro 20-1724 by luciferase-glo reporter gene assay. The class given is functional, cell-based. The essentials:
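Transient co-transfection of HEK293T with receptor and GloSensor plasmids using PEI, overnight, then replated in DMEM + 1% dFBS for 6–24 h. Luciferin 3.5 mM loaded for 1 h at 37 °C in HBSS/20 mM TAPS, pH 8.40. Proton series: Ca/Mg-free HBSS with MES (pH 5.60–6.70), HEPES (6.80–8.20) or TAPS (8.30–8.60), plus 10 μM Ro 20-1724. BSA 1 mg/mL added where solubility required. Luminescence read at 20–30 min. At least six 16-point proton curves across modulator concentrations, quadruplicate, ≥3 independent assays.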
(cAMP levels reflect the balance of adenylyl cyclase and phosphodiesterase activity.)

In data set [2] the target is G-protein coupled receptor 68 (Mus musculus) (UniProt Q8BFQ3). The data set is described as follows: Positive allosteric modulation of mouse GPR68 expressed in HEK293T cells co-expressing Gs assessed as stimulation of proton-mediated cAMP production by measuring allosteric index in HBSS buffer containing pH 6.8 to 8.2 HEPES/pH 8.3 to 8.6 TAPS measured after 20 to 30 mins in presence of PDE inhibitor Ro 20-1724 by luciferase-glo reporter gene assay. The class given is functional, cell-based. The essentials: (§1)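 α, β and KB obtained by fitting proton responses with and without modulator to the standard allosteric operational model. Overall index is log(αβ/KB). Values are mean ± SEM from ≥3 independent assays, each run in triplicate or quadruplicate.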
Sequence of G-protein coupled receptor 68 (Mus musculus) (Q8BFQ3 whole entry): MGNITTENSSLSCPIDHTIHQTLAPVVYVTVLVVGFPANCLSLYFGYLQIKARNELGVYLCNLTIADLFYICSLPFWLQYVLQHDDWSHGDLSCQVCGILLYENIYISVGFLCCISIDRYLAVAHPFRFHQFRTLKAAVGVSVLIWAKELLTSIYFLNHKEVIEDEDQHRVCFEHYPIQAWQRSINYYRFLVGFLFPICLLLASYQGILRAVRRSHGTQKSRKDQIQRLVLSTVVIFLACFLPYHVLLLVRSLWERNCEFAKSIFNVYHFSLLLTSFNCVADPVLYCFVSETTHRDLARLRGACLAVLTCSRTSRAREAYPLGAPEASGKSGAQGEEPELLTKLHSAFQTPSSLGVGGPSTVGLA

For data set [3], the target named is 5-hydroxytryptamine receptor 2B (Homo sapiens, UniProt P41595). Kind of data set: Agonist activity at human 5HT2B receptor expressed in Flp-In-HEK cells co-expressing Gq assessed as stimulation of calcium mobilization measured for 2 mins by fluo-4 calcium dye-based FLIPR assay. The class given is functional, cell-based. The essentials:
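HEK293 cells stably expressing 5-HT2B, seeded overnight (16–20 h) on poly-L-Lys in DMEM + 1% dFBS. Fluo-4 Direct dye loaded for 1 h at 37 °C in HBSS/20 mM HEPES/2.5 mM probenecid, pH 7.40. Drug diluted in buffer with 1 mg/mL BSA and 0.1 mg/mL ascorbic acid. Fluorescence read for 2 min; peak fold of basal within the first minute.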

Data set [4] concerns the target G-protein coupled receptor 68 (Mus musculus) (UniProt Q8BFQ3). The data set is described as follows: Positive allosteric modulation of mouse GPR68 expressed in HEK293T cells co-expressing Gs assessed as stimulation of proton-mediated cAMP production by measuring efficacy cooperativity in HBSS buffer containing pH 6.8 to 8.2 HEPES/pH 8.3 to 8.6 TAPS measured after 20 to 30 mins in presence of PDE inhibitor Ro 20-1724 by luciferase-glo reporter gene assay. The class given is functional, cell-based. The essentials:
as §1

Data set [5] in a line: Drug uptake in Swiss albino mouse brain at 25 mg/kg, ip administered as single dose measured after 0.5 hrs. The data set is classed as ADME, organism-based. The following applies: read-out: Drug uptake.

Calls of active or inactive are those of the source. The rule behind the calls is not given here. A value given as a limit tells only on which side of the number the result lay.

Sequence of 5-hydroxytryptamine receptor 2B (P41595 whole entry): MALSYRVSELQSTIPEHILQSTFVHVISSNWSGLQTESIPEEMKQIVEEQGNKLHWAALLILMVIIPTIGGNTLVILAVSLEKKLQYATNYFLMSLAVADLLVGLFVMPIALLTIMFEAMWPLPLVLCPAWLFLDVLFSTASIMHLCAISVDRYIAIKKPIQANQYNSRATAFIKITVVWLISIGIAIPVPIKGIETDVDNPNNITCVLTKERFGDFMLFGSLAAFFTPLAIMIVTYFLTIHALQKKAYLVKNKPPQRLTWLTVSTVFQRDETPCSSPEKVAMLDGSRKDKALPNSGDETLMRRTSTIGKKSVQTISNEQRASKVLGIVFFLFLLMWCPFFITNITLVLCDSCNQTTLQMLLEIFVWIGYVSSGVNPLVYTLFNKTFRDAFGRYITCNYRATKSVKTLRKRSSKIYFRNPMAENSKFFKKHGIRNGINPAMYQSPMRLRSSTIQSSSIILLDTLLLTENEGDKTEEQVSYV
Sequence of G-protein coupled receptor 68 (Homo sapiens) (Q15743 whole entry): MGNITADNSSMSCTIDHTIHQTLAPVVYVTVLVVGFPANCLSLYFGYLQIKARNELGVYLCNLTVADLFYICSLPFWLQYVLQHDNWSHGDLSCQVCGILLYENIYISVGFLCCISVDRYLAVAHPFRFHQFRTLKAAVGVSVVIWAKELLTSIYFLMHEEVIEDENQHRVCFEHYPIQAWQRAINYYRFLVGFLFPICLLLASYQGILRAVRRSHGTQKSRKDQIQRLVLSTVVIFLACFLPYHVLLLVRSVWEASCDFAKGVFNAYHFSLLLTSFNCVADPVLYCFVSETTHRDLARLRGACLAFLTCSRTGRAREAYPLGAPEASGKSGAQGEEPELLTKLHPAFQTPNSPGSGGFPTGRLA

Take `Nc1nc(NCc2ccc(Oc3ccccc3)cc2)nc(-c2c(F)cccc2CO)n1`: the log(activity) is 0.06 in data set [1] and 0.09 in data set [4]. The Activity index in data set [2] stood at 6.46. Further, the result in data set [3] was inactive. For the same compound, in data set [5], the concentration at 0.5 h was over 10 µM.

The values are drawn from ChEMBL document CHEMBL4406806, “Design, Synthesis, and Characterization of Ogerin-Based Positive Allosteric Modulators for G Protein-Coupled Receptor 68 (GPR68)” (J Med Chem, 2019).
